# Assay results published in ChEMBL document CHEMBL1125445, “Bis(maltolato)oxovanadium(IV) is a potent insulin mimic” (J Med Chem, 1992).
# Key:
# Type in all cases: functional, organism-based
# Rattus norvegicus [1] = experiment: Decrease in plasma insulin (microUnits/mL) in male Wistar rats diabetic (D) group (number of rats = 11) where the diabetic state was induced by intravenous administration of streptozocin (STZ) at 60 mg/kg; design: dose 60 mg/kg
# Procedure, shortened: (§1)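 Wistar males, with STZ diabetes from 60 mg/kg i.v. in saline or saline-injected controls. Treated groups got the compound ad libitum in drinking water (1.58 mM) and untreated groups got tap water. Plasma was taken after 4 weeks by centrifuging blood at 20000g for 10 min at 4 °C and kept at -70 °C until assay. Reported as mean ± SEM, with ANOVA then Newman-Keuls.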
# Rattus norvegicus [2] = species on record: Rattus norvegicus; experiment: Decrease in plasma cholesterol (mM) in male Wistar rats diabetic treated (DT) group (number of rats = 12) which received compound dissolved in tap water; procedure, shortened: as §1
# Rattus norvegicus [3] = species on record: Rattus norvegicus; experiment: Decrease in plasma insulin (microUnits/mL) of Male Wistar ratsrecieved an equivalent volume of isotonic saline (C control group); procedure, shortened: as §1
# Rattus norvegicus [4] = experiment: Decrease in fluid (mL/rat/day)-intake-in male Wistar rats diabetic (D) group (number of rats = 11) where the diabetic state was induced by intravenous administration of streptozocin (STZ) at 60 mg/kg; design: dose 60 mg/kg
# Procedure, shortened: (§2)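 Male Wistar rats; diabetes induced by a single tail-vein injection of streptozocin, 60 mg/kg in 0.9% NaCl, and non-diabetic rats got saline. Treated groups drank the compound in tap water (1.58 mM), and untreated groups drank tap water. Food and fluid intake per 24 h per cage was divided by rats per cage. Values at week 4, mean ± SEM, ANOVA/Newman-Keuls.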
# Rattus norvegicus [5] = species on record: Rattus norvegicus; experiment: Decrease in plasma triglyceride (mM) of male Wistar rats control treated (CT) group (number of rats = 11) which received compound dissolved in tap water; procedure, shortened: as §1
# Rattus norvegicus [6] = species on record: Rattus norvegicus; experiment: Decrease in fluid intake of male Wistar rats control treated (CT) group (number of rats = 11) which received compound dissolved in tap water; procedure, shortened: as §2
# Rattus norvegicus [7] = species on record: Rattus norvegicus; experiment: Decrease in plasma triglyceride (mM) in male Wistar rats diabetic treated (DT) group (number of rats = 12) which received compound dissolved in tap water; procedure, shortened: as §1
# Rattus norvegicus [8] = species on record: Rattus norvegicus; experiment: Decrease weight(g) in male Wistar rats diabetic treated (DT) group (number of rats = 12) which received compound dissolved in tap water
# Procedure, shortened: (§3)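 Male Wistar rats housed 2–3 per cage on a 12 h light/dark cycle with free food and water. Diabetes was induced by i.v. streptozocin, 60 mg/kg in 0.9% NaCl, and controls got saline. Treated groups drank the compound at 1.58 mM in tap water. Body weight was recorded daily and reported at week 4 as mean ± SEM, with ANOVA/Newman-Keuls.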
# Rattus norvegicus [9] = species on record: Rattus norvegicus; experiment: Decrease in food intake of male Wistar rats control treated (CT) group (number of rats = 11) which received compound dissolved in tap water; procedure, shortened: as §2
# Rattus norvegicus [10] = species on record: Rattus norvegicus; experiment: Decrease in plasma cholesterol (mM) of Male Wistar ratsrecieved an equivalent volume of isotonic saline (C control group); procedure, shortened: as §1
# Rattus norvegicus [11] = species on record: Rattus norvegicus; experiment: Decrease in food intake of Male Wistar ratsrecieved an equivalent volume of isotonic saline (C control group); procedure, shortened: as §2
# Rattus norvegicus [12] = species on record: Rattus norvegicus; experiment: Decrease in weight of male Wistar rats control treated (CT) group (number of rats = 11) which received compound dissolved in tap water; procedure, shortened: as §3
# Rattus norvegicus [13] = species on record: Rattus norvegicus; experiment: Decrease in plasma insulin (microUnits/mL) in male Wistar rats diabetic treated (DT) group (number of rats = 12) which received compound dissolved in tap water; procedure, shortened: as §1
# Rattus norvegicus [14] = experiment: Decrease in weight(g)in male Wistar rats diabetic (D) group (number of rats = 11) where the diabetic state was induced by intravenous administration of streptozocin (STZ) at 60 mg/kg; design: dose 60 mg/kg; procedure, shortened: as §3
# Rattus norvegicus [15] = species on record: Rattus norvegicus; experiment: Decrease in weight of Male Wistar ratsrecieved an equivalent volume of isotonic saline (C control group); procedure, shortened: as §3
# Rattus norvegicus [16] = experiment: Decrease in plasma cholesterol (mM)in male Wistar rats diabetic (D) group (number of rats = 11) where the diabetic state was induced by intravenous administration of streptozocin (STZ) at 60 mg/kg; design: dose 60 mg/kg; procedure, shortened: as §1
# Rattus norvegicus [17] = species on record: Rattus norvegicus; experiment: Decrease in plasma glucose (mM) of male Wistar rats control treated (CT) group (number of rats = 11) which received compound dissolved in tap water; procedure, shortened: as §1
# Rattus norvegicus [18] = species on record: Rattus norvegicus; experiment: Decrease in plasma insulin (microUnits/mL) of male Wistar rats control treated (CT) group (number of rats = 11) which received compound dissolved in tap water; procedure, shortened: as §1
# Rattus norvegicus [19] = species on record: Rattus norvegicus; experiment: Decrease in plasma glucose (mM) in male Wistar rats diabetic treated (DT) group (number of rats = 12) which received compound dissolved in tap water; procedure, shortened: as §1
# Rattus norvegicus [20] = experiment: Decrease in plasma glucose (mM)in male Wistar rats diabetic (D) group (number of rats = 11) where the diabetic state was induced by intravenous administration of streptozocin (STZ) at 60 mg/kg; design: dose 60 mg/kg; procedure, shortened: as §1
# Rattus norvegicus [21] = species on record: Rattus norvegicus; experiment: Decrease food (g/rat/day) intake in male Wistar rats diabetic treated (DT) group (number of rats = 12) which received compound dissolved in tap water; procedure, shortened: as §2
# Rattus norvegicus [22] = experiment: Decrease in plasma triglyceride (mM)in male Wistar rats diabetic (D) group (number of rats = 11) where the diabetic state was induced by intravenous administration of streptozocin (STZ) at 60 mg/kg; design: dose 60 mg/kg; procedure, shortened: as §1
# Rattus norvegicus [23] = species on record: Rattus norvegicus; experiment: Decrease in plasma glucose (mM) of Male Wistar ratsrecieved an equivalent volume of isotonic saline (C control group); procedure, shortened: as §1
# Rattus norvegicus [24] = species on record: Rattus norvegicus; experiment: Decrease in fluid intake of Male Wistar ratsrecieved an equivalent volume of isotonic saline (C control group); procedure, shortened: as §2
# Rattus norvegicus [25] = experiment: Decrease in food (g/rat/day)in take in male Wistar rats diabetic (D) group (number of rats = 11) where the diabetic state was induced by intravenous administration of streptozocin (STZ) at 60 mg/kg; design: dose 60 mg/kg; procedure, shortened: as §2
# Rattus norvegicus [26] = species on record: Rattus norvegicus; experiment: Decrease in plasma cholesterol (mM) of male Wistar rats control treated (CT) group (number of rats = 11) which received compound dissolved in tap water; procedure, shortened: as §1
# Rattus norvegicus [27] = species on record: Rattus norvegicus; experiment: Decrease in fluid (mL/rat/day)-intake in male Wistar rats diabetic treated (DT) group (number of rats = 12) which received compound dissolved in tap water; procedure, shortened: as §2
# Rattus norvegicus [28] = species on record: Rattus norvegicus; experiment: Decrease in plasma triglyceride (mM) of Male Wistar ratsrecieved an equivalent volume of isotonic saline (C control group); procedure, shortened: as §1
substance,measurement,setting,value
BIS(MALTOLATO)OXOVANADIUM(IV),Plasma insulin,Rattus norvegicus [1],22 uUnits ml-1
same,Plasma cholesterol,Rattus norvegicus [2],1.6 mM
same,Plasma insulin,Rattus norvegicus [3],35.6 uUnits ml-1
same,Fluid (ml rat-1 day-1),Rattus norvegicus [4],264
same,Plasma triglyceride,Rattus norvegicus [5],2.1 mM
same,Fluid (ml rat-1 day-1),Rattus norvegicus [6],43
same,Plasma triglyceride,Rattus norvegicus [7],1.9 mM
same,WEIGHT,Rattus norvegicus [8],311 g
same,Food (g rat-1 day-1),Rattus norvegicus [9],28.8
same,Plasma cholesterol,Rattus norvegicus [10],1.4 mM
same,Food (g rat-1 day-1),Rattus norvegicus [11],28.3
same,WEIGHT,Rattus norvegicus [12],391 g
same,Plasma insulin,Rattus norvegicus [13],21.9 uUnits ml-1
same,WEIGHT,Rattus norvegicus [14],349 g
same,WEIGHT,Rattus norvegicus [15],404 g
same,Plasma cholesterol,Rattus norvegicus [16],2.4 mM
same,Plasma glucose,Rattus norvegicus [17],4.1 mM
same,Plasma insulin,Rattus norvegicus [18],21.6 uUnits ml-1
same,Plasma glucose,Rattus norvegicus [19],7 mM
same,Plasma glucose,Rattus norvegicus [20],13.9 mM
same,Food (g rat-1 day-1),Rattus norvegicus [21],37.9
same,Plasma triglyceride,Rattus norvegicus [22],2.7 mM
same,Plasma glucose,Rattus norvegicus [23],4 mM
same,Fluid (ml rat-1 day-1),Rattus norvegicus [24],59
same,Food (g rat-1 day-1),Rattus norvegicus [25],63.5
same,Plasma cholesterol,Rattus norvegicus [26],1.7 mM
same,Fluid (ml rat-1 day-1),Rattus norvegicus [27],52
same,Plasma triglyceride,Rattus norvegicus [28],1.8 mM
